Screening results as filed in PubChem BioAssay.
Compounds with a hit are over-represented: about 3% of the library has one in this group of screens.
UBC13 inh: UBC13 polyubiquitin chain formation inhibitors, primary screen, biochemical, TR-FRET, uHTS. Ubiquitin-conjugating enzyme E2 N (Homo sapiens), P61088. inhibition, % at 20 µM. hit rate 0.47% among 330,000; in the data active means inhibition above about 45%, passing the limit was not always enough
Target sequence (P61088 whole entry, looked up): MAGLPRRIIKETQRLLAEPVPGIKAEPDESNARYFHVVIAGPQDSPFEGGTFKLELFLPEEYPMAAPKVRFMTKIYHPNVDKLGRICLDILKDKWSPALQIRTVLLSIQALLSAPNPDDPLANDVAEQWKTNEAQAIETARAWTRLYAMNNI
SENP7 block: SENP7 protease inhibitors, primary screen, biochemical, luminescence, uHTS. Sentrin-specific protease 7 (Homo sapiens), Q9BQF6. recombinant SENP7, Z-RLRGG-aminoluciferin luminescence, 40 min. inhibition, % at 5 µM. hit rate 1.5% among 330,000. AID 434973, 2010;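 active means inhibition above about 50% at the single test dose, limit read from the data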;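 further: plate controls were DMSO with enzyme for no effect and no enzyme buffer wells for full effect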
Target sequence (Q9BQF6 706-1050 limits assumed): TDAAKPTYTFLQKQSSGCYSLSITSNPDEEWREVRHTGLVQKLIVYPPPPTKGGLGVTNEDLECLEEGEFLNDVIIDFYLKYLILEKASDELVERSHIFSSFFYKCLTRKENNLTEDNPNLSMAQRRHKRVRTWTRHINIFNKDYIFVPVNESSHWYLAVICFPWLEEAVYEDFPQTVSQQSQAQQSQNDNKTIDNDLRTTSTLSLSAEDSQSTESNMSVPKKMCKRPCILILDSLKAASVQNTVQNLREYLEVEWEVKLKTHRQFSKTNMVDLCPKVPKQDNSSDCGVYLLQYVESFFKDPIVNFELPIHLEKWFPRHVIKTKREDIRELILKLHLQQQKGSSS
Apaf1 inhib: inhibitors of human Apaf-1 apoptosome, primary screen, biochemical, DEVD-Rh110 fluorescence, uHTS | Apoptotic protease-activating factor 1 (Homo sapiens), O14727 | reconstituted apoptosome caspase-3 activity | inhibition, % at 20 µM | hit rate 0.71% among 330,000 | AID 489030, 2010; active means inhibition of at least 40% at 20 µM;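 further: plate controls were DMSO wells for no effect and DEVD-CHO caspase inhibitor wells for full effect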
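Assay system: Apoptosome proteins | Medium: pH 7.5 Hepes buffer with CHAPS, BSA, DTT | Also added: Cytochrome c and DEVD-Rh110 substrate | Times: 30 min plus 50 min, RT | Detection: Rhodamine 110 fluorescence at Ex 480/Em 540 nm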
SENP6 inh: SENP6 protease inhibitors, primary screen, biochemical, luminescence, uHTS; Sentrin-specific protease 6 (Homo sapiens), Q9GZR1; Recombinant SENP6 catalytic domain, aminoluciferin luminescence; inhibition, % at 10 µM; hit rate 1.8% among 330,000; AID 2599, 2010;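 active means inhibition above about 50% at the single tested dose, limit read from the data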;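 further: plate controls were DMSO wells with enzyme for no effect and DMSO wells lacking enzyme for full effect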
SENP8 block-1: SENP8 protease inhibitors, primary screen, biochemical, luminescence; inhibition, % at 10 µM; Sentrin-specific protease 8 (Homo sapiens), Q96LD8; hit rate 1.2% among 330,000; purified SENP8, Z-RLRGG-aminoluciferin cleavage; in the data active means inhibition above about 50%
Target sequence (Q96LD8 whole entry, looked up): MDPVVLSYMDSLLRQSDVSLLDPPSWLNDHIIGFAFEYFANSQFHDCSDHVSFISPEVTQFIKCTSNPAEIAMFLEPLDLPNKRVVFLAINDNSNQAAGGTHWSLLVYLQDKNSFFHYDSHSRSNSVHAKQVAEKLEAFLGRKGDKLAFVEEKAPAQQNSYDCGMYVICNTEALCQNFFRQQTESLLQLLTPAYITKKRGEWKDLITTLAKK
SENP8 block-2: human SENP8 protease inhibitors, primary screen, biochemical, fluorescence, Nedd8 protein substrate, uHTS | Sentrin-specific protease 8 (Homo sapiens), Q96LD8 | recombinant SENP8 | inhibition, % at 20 µM | hit rate 0.64% among 360,000 | AID 602440, 2012; in the data active means inhibition mostly above about 40%, no sharp cut-off; inactive means mostly below about 27%
SENP8 conf: SENP8 protease inhibitors, retest, confirmation, biochemical, luminescence, single concentration | inhibition, % at 12.5 µM | AID 488912, 2010 | Recombinant SENP8, Z-RLRGG-aminoluciferin luminescence, 60 min | shares compounds with SENP7 block | hit rate 40% among 6,200;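 active means mean inhibition across replicates above about 50%, limit read from the data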
SENP6 confirm: SENP6 protease inhibitors, confirmation, biochemical, luminescence, single concentration | hit rate 58% among 6,200 | shares compounds with SENP7 block | AID 488915, 2010 | inhibition, % at 12.5 µM | recombinant SENP6, Z-RLRGG-aminoluciferin luminescence
SENP7 confirm: SENP7 protease inhibitors, retest, confirmation, biochemical, luminescence, single concentration | shares compounds with SENP7 block | recombinant SENP7, Z-RLRGG-aminoluciferin luminescence, 40 min | inhibition, % at 12.5 µM | hit rate 69% among 6,200 | AID 488917, 2010
Casp3 SENP sel: caspase-3 protease inhibitors, confirmation, selectivity assay for SENP inhibitor project, biochemical, single concentration. purified caspase-3, Z-DEVD-aminoluciferin luminescence, 60 min. hit rate 60% among 6,200. inhibition, % at 12.5 µM. shares compounds with SENP7 block;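 active means mean inhibition above about 50%, limit read from the data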;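 further: plate controls were enzyme with DMSO for no effect and wells without caspase-3 for full effect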
SENP luc ctr: interferes with luciferase luminescence in SENP counter-screen; shares compounds with SENP7 block; Pre-incubated SENP8/Z-RLRGG-aminoluciferin, luciferase luminescence interference; inhibition, % at 12.5 µM; hit rate 39% among 6,200; AID 488919;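 active means mean inhibition above about 50% when retested at one dose, limit read from the data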;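 further: plate controls were DMSO wells with completed reaction for no effect and substrate without enzyme for full effect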
Active calls of the source: *; u = inconclusive; x = not tested or not shown.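 How the source made its calls, unless noted: active means mean inhibition above about 50% in the one-dose retest (limit read from the data); inactive means the rest.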

SMILES	UBC13 inh	SENP7 block	Apaf1 inhib	SENP6 inh	SENP8 block-1	SENP8 block-2	SENP8 conf	SENP6 confirm	SENP7 confirm	Casp3 SENP sel	SENP luc ctr
O=C(c1cccs1)c1ccc(-c2cccs2)s1	u	94.2*	21.9	95.0*	94.1*	-376.1	64.8*	95.9*	96.9*	85.8*	41.5
COCCOC(=O)c1c(C)oc2ccc(NS(=O)(=O)c3cccs3)cc12	4.5	2.8	0.8	2.9	3.4	3.7	x	x	x	x	x
CC(=O)Nc1ccc2oc(-c3cc(F)c(F)cc3Cl)nc2c1	12.3	67.2*	-0.9	-4.8	40.0	-290.9	20.6	20.6	9.5	39.1	25.1
O=C(c1cccc(S(=O)(=O)N2CCN(c3ccccc3)CC2)c1)N1CCN(c2ccccc2O)CC1	-3.0	1.3	32.9	15.3	9.6	0.4	x	x	x	x	x
CCn1c2ccccc2c2cc(NC(=O)CSc3nccc(=O)[nH]3)ccc21	-17.6	-5.7	11.8	1.7	-5.9	-62.6	x	x	x	x	x
c1ccc(COc2ccc(-c3csnn3)cc2)cc1	-9.2	73.0*	2.7	66.5*	41.2	25.1	6.5	13.6	24.2	21.1	7.1
CN1CCCC(CN2c3ccccc3Sc3ccccc32)C1 (centres undefined)	37.5	-1.1	15.2	-10.1	5.1	-11.6	x	x	x	x	x
CC1CCCN(c2nc(N(C)c3ccccc3)nc(N)c2[N+](=O)[O-])C1 (centres undefined)	4.5	1.1	7.5	-10.5	-2.4	21.0	x	x	x	x	x
Oc1ccc(Br)cc1CNc1cnc2ccccc2c1	27.4	-7.4	10.6	5.9	-6.2	-329.6	x	x	x	x	x
Cc1ccc(C(=O)Nc2ccc(Cl)cn2)cc1	5.0	59.1*	-6.7	75.2*	58.8*	15.8	48.1	64.0*	90.4*	78.2*	35.8
COc1ccc2nc(NC(=O)c3cccnc3SC)sc2c1	12.4	85.0*	-0.8	92.9*	70.6*	-287.0	77.8*	76.7*	93.4*	71.6*	46.2
COc1ccccc1NC(=O)CCSc1ccc(C)cc1	6.5	33.8	-8.2	50.7*	20.7	23.1	23.8	22.2	63.4*	42.7	35.3
O=C(Nc1ccccc1Cl)C(=O)c1cn(CC(=O)N2CCOCC2)c2ccccc12	-7.5	74.2*	3.9	43.5	30.5	-22.8	17.2	15.8	23.7	18.0	7.3
Nc1c(-c2ccccc2)cnn1-c1ccc(C(=O)O)cc1	15.4	52.6*	-14.3	-1.0	26.8	5.2	45.4	41.4	75.6*	66.2*	60.0*
O=C(Nc1ccc(Cl)cc1)C1Cc2c(-c3ccccc3Oc3ccccc3)ccnc2O1 (centres undefined)	x	x	x	x	x	5.7	x	x	x	x	x
CCCc1cc(C(=O)Nc2cc(C)ccc2O)no1	6.7	48.5	10.4	60.8*	66.7*	12.5	10.9	56.2*	87.4*	72.4*	9.1
Cn1c(/N=C/c2c[nH]c3ccccc23)nc2ccccc21	4.8	93.0*	6.5	95.0*	94.2*	17.0	95.8*	96.8*	102.9*	94.3*	20.1
Cc1ccnc(Nc2nc(-c3ccc(O)c(O)c3)cs2)c1	0.9	-14.9	11.8	3.3	11.8	13.7	x	x	x	x	x
Cc1ccc(-c2noc(CSc3ccccc3)n2)cc1	-2.2	52.5*	14.4	75.7*	37.2	16.0	50.8*	60.5*	80.9*	42.6	44.8
CC(Oc1ccc([N+](=O)[O-])cc1)C(=O)NCCCN1CCOCC1 (centres undefined)	-4.0	0.2	10.2	-4.9	-3.0	-1.2	x	x	x	x	x
O/N=C(/CCc1ccccc1)c1ccc2c(c1)OCCO2	23.8	52.3*	11.3	13.2	46.7	5.3	69.6*	68.8*	87.6*	43.6	72.2*
CCOCC(=O)N(CC)Cc1ccccc1	7.3	0.7	-4.5	-7.3	3.0	-1.8	x	x	x	x	x
COc1ccc(NC(=O)n2ncc3cc(Cl)ccc32)cc1OC	-5.6	25.8	7.7	60.3*	45.7	29.7	20.4	59.2*	36.3	33.5	20.8
Cc1cccc(NC(=O)c2ccc3c(c2)OCCO3)c1	5.4	92.1*	7.2	86.4*	84.8*	8.7	7.2	92.6*	101.0*	93.8*	90.1*
Cc1ccccc1-c1nc2cc(Cl)ccc2c(=O)o1	12.9	13.6	14.4	19.5	2.9	0.8	x	x	x	x	x
SMILES	UBC13 inh	SENP7 block	Apaf1 inhib	SENP6 inh	SENP8 block-1	SENP8 block-2	SENP8 conf	SENP6 confirm	SENP7 confirm	Casp3 SENP sel	SENP luc ctr
COc1ccc(-c2csc(-c3cccnc3)n2)cc1C	14.6	5.1	10.9	21.4	5.0	-172.2	x	x	x	x	x
CN=c1scc(C)n1/N=C/c1ccc2c(c1)OCO2	-6.2	97.0*	2.5	98.3*	88.1*	-23.5	95.0*	95.6*	101.7*	94.7*	48.4
O=c1oc2c(O)cccc2cc1-c1nc2ccccc2[nH]1	15.4	96.0*	-8.4	92.9*	0.7	-286.6	31.2	85.2*	36.2	38.7	14.4
Cc1cn(-c2cc(C(=O)Nc3ccc(C)c(NC(=O)C(=O)c4c[nH]c5ccccc45)c3)cc(C(F)(F)F)c2)cn1	-28.0	13.2	2.1	-12.5	-14.4	-2.2	x	x	x	x	x
Cc1ccccc1C(=O)Nc1ccc(Br)c(C)n1	-0.4	66.1*	7.9	58.9*	42.6	11.7	60.7*	61.5*	87.0*	65.2*	58.4*
O=C(CCCCn1ccc(=O)[nH]c1=O)Nc1ccc(C(=O)O)c(O)c1	x	x	x	x	x	-64.2	x	x	x	x	x
O=C(Nc1ccc2c(c1)OCCO2)c1ccc2ccccc2n1	2.6	64.5*	7.5	17.7	54.2*	-3.9	-4.5	65.7*	89.9*	56.3*	32.8
O=C(/C=C/Nc1ccc([N+](=O)[O-])cc1Br)c1cccc2ccccc12	8.6	85.6*	-1.8	87.2*	8.6	-5.8	14.9	15.8	27.3	13.9	1.3
Cc1ccc(-c2csc(C3=C(O)CN(NC(=O)c4ccco4)C3=N)n2)cc1	-7.0	-5.6	-2.8	-11.6	-6.3	23.0	x	x	x	x	x
